{"data": "Measurements from different studies", "observed": "microbial growth", "note": "Lines come from different studies, so protocols differ."}
{"SMILES": "CCc1cc(Nc2cc(=O)n(CCCCO)c(=O)[nH]2)ccc1C", "organism": "Lactobacillus acidophilus", "assay": "agar dilution", "setting": "48 h", "MIC": "32 µg/mL"}
{"SMILES": "CNC(=O)c1cc(Oc2ccc(NC(=O)Nc3c(C)cc(C)cc3C)cc2)ccn1", "organism": "Staphylococcus aureus", "system": "NCTC8325", "MIC": "> 100 µM"}
{"SMILES": "CC1=NN(CNc2ccc(O)cc2)C(=O)C1=NNn1c(-c2ccccc2)nc2ccccc2c1=O", "organism": "Micrococcus luteus", "assay": "broth dilution", "setting": "24 h", "MIC": "53.5 µM"}
{"SMILES": "O=C1NC(=S)N/C1=C\\c1ccc(-c2ccc(N(c3ccccc3)c3ccccc3)cc2)cc1", "organism": "Micrococcus luteus", "assay": "broth dilution", "system": "ATCC10240", "MIC": "62.5 µg/mL"}
{"SMILES": "O=C(N[C@H](CO)[C@H](O)c1ccc([N+](=O)[O-])cc1)C(Cl)Cl", "organism": "Micrococcus flavus", "assay": "broth dilution", "MIC": "7 µg/mL"}
{"SMILES": "Cc1ccc([N+](=O)[O-])cc1S(=O)(=O)N(C)/N=C/c1cnc2ccc(Br)cn12", "organism": "Staphylococcus aureus", "system": "NCTC8325", "MIC": "> 30 µM"}
{"SMILES": "C/C=C(\\C)c1cc(OC(=O)c2c(O)c(C)c(O)c(Cl)c2/C(C)=C/C)c(C)c(O)c1C(=O)O", "organism": "Micrococcus luteus", "assay": "broth dilution", "system": "ML01", "MIC": "32 µg/mL"}
{"SMILES": "O=c1[nH]c(NCc2ccc(Cl)c(Cl)c2)nc2ncn(CCCCCN3CCOCC3)c12", "organism": "Lactobacillus acidophilus", "assay": "agar dilution", "setting": "48 h", "MIC": "2 µg/mL"}
{"SMILES": "O=C(O)CN1C(=O)/C(=C/c2c3ccccc3c(-c3ccc(N(c4ccccc4)c4ccccc4)cc3)c3ccccc23)SC1=S", "organism": "Micrococcus luteus", "assay": "broth dilution", "system": "ATCC10240", "MIC": "125 µg/mL"}
{"SMILES": "O=C1NN=C(N=Cc2ccc(O)cc2O)C1=NNn1c(-c2ccccc2)nc2ccccc2c1=O", "organism": "Micrococcus luteus", "assay": "broth dilution", "setting": "24 h", "MIC": "53.5 µM"}
{"SMILES": "O=C(O)c1cn(C2CC2)c2cc(N3CCNCC3)c(F)cc2c1=O", "organism": "Micrococcus luteus", "assay": "broth dilution", "system": "ATCC10240", "MIC": "0.98 µg/mL"}
{"SMILES": "CN(C)Cc1cccc(N=C(c2ccccc2)c2c(O)[nH]c3cc(C(=O)N(C)C)ccc23)c1", "organism": "Staphylococcus aureus", "system": "NCTC8325", "MIC": "> 30 µM"}
{"SMILES": "O=C(O)CN1C(=O)/C(=C/c2c3ccccc3c(-c3ccc(N(c4ccccc4)c4ccccc4)cc3)c3ccccc23)NC1=S", "organism": "Micrococcus luteus", "assay": "broth dilution", "system": "ATCC10240", "MIC": "> 1000 µg/mL"}
{"SMILES": "O=C(Nc1ccc2c(c1)OCO2)Nc1ccc(Cl)c(C(F)(F)F)c1", "organism": "Staphylococcus aureus", "system": "NCTC8325", "MIC": "10 µM"}
{"SMILES": "O=C1NC(=S)N/C1=C\\c1c2ccccc2c(-c2ccc(N(c3ccccc3)c3ccccc3)cc2)c2ccccc12", "organism": "Micrococcus luteus", "assay": "broth dilution", "system": "ATCC10240", "MIC": "> 1000 µg/mL"}
{"SMILES": "CC1=NN(CNc2ccccc2[N+](=O)[O-])C(=O)C1=NNn1c(-c2ccccc2)nc2ccccc2c1=O", "organism": "Micrococcus luteus", "assay": "broth dilution", "setting": "24 h", "MIC": "50.4 µM"}
{"SMILES": "CC(=O)NCC(=O)N1[C@@H]2CC[C@H]1c1ccc(Nc3ncc(C(F)(F)F)c(NC4CCC4)n3)cc12", "organism": "Staphylococcus aureus", "system": "NCTC8325", "MIC": "> 30 µM"}
